Test results: ChEMBL document CHEMBL3525942, “Disposition and metabolism of [14C]SB-649868, an orexin 1 and 2 receptor antagonist, in humans” (Drug Metab Dispos, 2011)

Tests used:
[1] = Drug level in human urine treated with [14C]SB-649868 at 30 mg, po single dose after 0 to 72 hrs by HPLC-MSn analysis; conditions: in vivo, 0-72 h
[2] = Drug level in human feces treated with [14C]SB-649868 at 30 mg, po single dose by HPLC-MSn analysis; conditions: in vivo
Homo sapiens [3] = test: Tmax in human plasma treated with [14C]SB-649868 at 30 mg, po single dose; format: ADME, organism-based; design: dosed compound name [14C]SB-649868; conditions: in vivo
Method in brief: (§1)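 Eight healthy men given one oral 30 mg [14C] capsule. Plasma sampled 0.25–96 h. Parent measured in 50 µl plasma after acetonitrile precipitation with deuterated internal standard, by HPLC-MS/MS (positive-ion MRM). Calibration 5–5000 ng/ml, 1/x2 weighted. Noncompartmental analysis: t1/2 = ln2/λz, linear-up/log-down trapezoid AUC, CL/F = Dose/AUC0-inf.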

Homo sapiens [4] = test: Cmax in human plasma treated with [14C]SB-649868 at 30 mg, po single dose; format: ADME, organism-based; design: dosed compound name [14C]SB-649868; conditions: in vivo
Method in brief: as §1

[5] = Terminal phase half life in human at 10 to 60 mg; format: ADME, organism-based; design: dosed compound name [14C]SB-649868; conditions: in vivo, read-out: Compound recovery (converted)
Homo sapiens [6] = test: Apparent half life in human plasma treated with [14C]SB-649868 at 30 mg, po single dose; format: ADME, organism-based; design: dosed compound name [14C]SB-649868; conditions: in vivo
Method in brief: as §1

Homo sapiens [7] = test: Apparent oral clearance in human plasma treated with [14C]SB-649868 at 30 mg, po single dose; format: ADME, organism-based; design: dosed compound name [14C]SB-649868; conditions: in vivo
Method in brief: as §1

[8] = Elimination half life in dog; format: ADME, organism-based, Canis lupus familiaris; design: dosed compound name [14C]SB-649868; conditions: in vivo, read-out: Compound recovery
Plasma [9] = test: Drug level in human plasma assessed as radioactivity treated with [14C]SB-649868 at 30 mg, po single dose after 48 hrs by HPLC-MSn analysis; format: ADME, organism-based; design: dosed compound name [14C]SB-649868; conditions: in vivo
Method in brief: (§2)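 Plasma taken 3, 12, 24 and 48 h after one oral 30 mg [14C] dose, extracted, and run on radio-HPLC: C8 column, 45 mM ammonium acetate pH 3.8 and acetonitrile gradient, 1 ml/min. Fractions collected into scintillant plates and counted 5 min. Extraction recovery measured; data corrected when recovery was <85%. Values are % of plasma radioactivity, BQL 1%; n=7 at 3 and 12 h.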

Plasma [10] = test: Drug level in human plasma assessed as radioactivity treated with [14C]SB-649868 at 30 mg, po single dose after 24 hrs by HPLC-MSn analysis; format: ADME, organism-based; design: dosed compound name [14C]SB-649868; conditions: in vivo
Method in brief: as §2

Plasma [11] = test: Drug recovery in human plasma at 30, po single dose after 48 hrs by HPLC-MSn analysis; format: ADME, organism-based; design: dosed compound name [14C]SB-649868
Method in brief: as §2

Plasma [12] = test: Drug level in human plasma assessed as radioactivity treated with [14C]SB-649868 at 30 mg, po single dose after 12 hrs by HPLC-MSn analysis; format: ADME, organism-based; design: dosed compound name [14C]SB-649868; conditions: in vivo
Method in brief: as §2

Homo sapiens [13] = test: AUC (0 to infinity) in human plasma treated with [14C]SB-649868 at 30 mg, po single dose; format: ADME, organism-based; design: dosed compound name [14C]SB-649868; conditions: in vivo
Method in brief: as §1

Plasma [14] = test: Drug recovery in human plasma at 30, po single dose after 3 hrs by HPLC-MSn analysis; format: ADME, organism-based; design: dosed compound name [14C]SB-649868
Method in brief: as §2

[15] = Elimination half life in rat; format: ADME, organism-based; design: dosed compound name [14C]SB-649868; conditions: in vivo, read-out: Compound recovery
Plasma [16] = test: Drug level in human plasma assessed as radioactivity treated with [14C]SB-649868 at 30 mg, po single dose after 3 hrs by HPLC-MSn analysis; format: ADME, organism-based; design: dosed compound name [14C]SB-649868; conditions: in vivo
Method in brief: as §2

Homo sapiens [17] = test: AUC (0 to t) in human plasma treated with [14C]SB-649868 at 30 mg, po single dose; format: ADME, organism-based; design: dosed compound name [14C]SB-649868; conditions: in vivo
Method in brief: as §1

| SMILES | Compound recovery [1] | Compound recovery [2] | Compound recovery (Homo sapiens [3]) | Compound recovery (Homo sapiens [4]) | half-life [5] | Compound recovery (Homo sapiens [6]) | Compound recovery (Homo sapiens [7]) | half-life [8] | Compound recovery (Plasma [9]) | Compound recovery (Plasma [10]) | Compound recovery (Plasma [11]) | Compound recovery (Plasma [12]) | Compound recovery (Homo sapiens [13]) | Compound recovery (Plasma [14]) | half-life [15] | Compound recovery (Plasma [16]) | Compound recovery (Homo sapiens [17]) |
| --- | --- | --- | --- | --- | --- | --- | --- | --- | --- | --- | --- | --- | --- | --- | --- | --- | --- |
| Cc1nc(C(=O)N2CCCC[C@H]2Cn2ccc3c(O)cccc3c2=O)c(-c2ccc(F)cc2)s1 | Below quantification limit | 0.7% |  |  |  |  |  |  |  |  |  |  |  |  |  |  |  |
| Cc1nc(C(=O)N2CCCC[C@H]2CNC(=O)c2cccc3occc23)c(-c2ccc(F)cc2)s1 [SB-649868] | Below quantification limit | Below quantification limit | 4 h | 1.2 µg/mL | 2.2 h | 4.8 h | 3610 mL/h | < 1 h | < 1 | 9.8% | 34% | 33.2% | 8.3 µg·h/mL | 97% | < 1 h | 67.7% | 8.2 µg·h/mL |
